Drawing on ChEMBL document CHEMBL1240495, “Alpha,beta-unsaturated N-acylpyrrole peptidyl derivatives: new proteasome inhibitors” (J Med Chem, 2010), this text covers IC50 and Activity for 10 compounds.

SMILES strings stand for the structures. Peptide text beside a SMILES is read from it. * marks the point of attachment. Cbz = O=C(OCc1ccccc1)*

Series [1] in a line: Inhibition of chymotrypsin-like activity of 20S proteasome in human LCL cells after 12 hrs.
For series [2], the system named is 20S proteasome beta1 subunit (Homo sapiens). The series is described as follows: Inhibition of PGPH catalytic activity of 20S proteasome beta1 in human LCL cells after 12 hrs.
Series [3] is described as follows: Inhibition of trypsin-like activity of 20S proteasome beta2 from human LCL cells after 30 mins.
Series [4] in a line: Inhibition of trypsin-like activity of 20S proteasome beta 2 in human LCL cells after 12 hrs by in vivo assay. In short, it runs like this: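 LCLs exposed to inhibitor for 12 h at 37 °C. Proteasomes then partially purified and incubated 30 min at 37 °C in activity buffer with Suc-LLVY-AMC (chymotrypsin-like), Boc-LRR-AMC (trypsin-like) or Z-LLE-AMC (postacidic). Fluorescence read at ex 360/em 465 nm.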

In series [5] the test system is 20S proteasome beta1 subunit (Homo sapiens). The series is described as follows: Inhibition of PGPH catalytic activity of 20S proteasome beta1 in human LCL cells after 12 hrs by in vivo assay.
Series [6] concerns 20S proteasome beta5 subunit (Homo sapiens). The series is described as follows: Inhibition of chymotrypsin-like activity of 20S proteasome beta5 in human LCL cells after 12 hrs by in vivo assay.
Series [7] can be described thus: Cytotoxicity against human LCL cells at 10 uM after 3 days by trypan blue exclusion assay. To be noted: 72 h. Format: cell-based. In short, it runs like this: (§1)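 LCL and Burkitt's lymphoma JiJoye cells seeded in duplicate at 50 × 10³ cells/mL in medium with 10% FCS. Exposed to 0.1–10 μM compound or medium alone. Viability and proliferation followed for 3 days by Trypan blue exclusion and cell counting.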

In another series the test system is JIYOYE. The series is described as follows: Cytotoxicity against human Jijoye cells at 10 uM after 3 days by trypan blue exclusion assay. The format is cell-based. The following applies: 72 h. In short, it runs like this:
as §1

The IC50 is the concentration that inhibits the measured activity by half. A lower IC50 goes with greater potency in that assay. With `CC(C)C[C@@H](/C=C/C(=O)n1cccc1)NC(=O)[C@H](CO)NC(=O)[C@@H](NC(=O)OCc1ccccc1)C(C)C`, the results for the IC50 in series [1], in series [2] and in series [3] were > 10000 nM, 122 nM and > 10000 nM, respectively.
In the case of `CC(C)C[C@@H](/C=C/C(=O)n1cccc1)NC(=O)[C@H](CC(C)C)NC(=O)[C@H](CC(C)C)NC(=O)CCCCCCCNC(=O)OCc1ccccc1`, the IC50 in series [1] was > 10000 nM; in series [4] it was > 10000 nM; in series [5], 116 nM; in series [2] it was 62 nM; in series [3], > 10000 nM; in series [6] it was > 10000 nM.
For `Cc1c(O)cccc1C(=O)N[C@H](C(=O)N[C@@H](CO)C(=O)N[C@H](/C=C/C(=O)n1cccc1)CC(C)C)C(C)C`, the IC50 in series [1] is > 10000 nM; in series [2], 178 nM; in series [3], > 10000 nM.
Take `CC(C)C[C@@H](C=O)NC(=O)[C@H](CC(C)C)NC(=O)[C@H](CC(C)C)NC(=O)OCc1ccccc1` [MG-132] (Cbz-Leu-Leu-Leu-aldehyde): the IC50 in series [1] worked out at 2 nM; in series [3] it was 1080 nM.
For the compound `CC(C)C[C@@H](/C=C/C(=O)n1cccc1)NC(=O)[C@H](CO)NC(=O)[C@@H](NC(=O)CCCCCCCNC(=O)OCc1ccccc1)C(C)C`, the half-inhibitory concentration (IC50) in series [1] is 5080 nM; in series [4], > 10000 nM; in series [5], 58 nM; in series [2], 36 nM; in series [3] it was > 10000 nM; in series [6], > 10000 nM. For the same compound, the Activity entry (in series [7]; with JIYOYE) was “Not Active” in each case.
Consider `CC(C)C[C@@H](/C=C/C(=O)n1cccc1)NC(=O)[C@H](CO)NC(=O)[C@@H](NC(=O)CCCCCNC(=O)OCc1ccccc1)C(C)C`, for which the IC50 in series [1] was > 10000 nM; in series [4], > 10000 nM; in series [5], 147 nM; in series [2], 97 nM; in series [3], > 10000 nM; in series [6], > 10000 nM.
Take `CC(C)C[C@@H](/C=C/C(=O)n1cccc1)NC(=O)[C@H](CC(C)C)NC(=O)[C@H](CC(C)C)NC(=O)CCCCCNC(=O)OCc1ccccc1`: the IC50 in series [1] was > 10000 nM; in series [2] it was 155 nM; in series [3], > 10000 nM.
`CC(C)C[C@@H](/C=C/C(=O)n1cccc1)NC(=O)[C@H](CC(C)C)NC(=O)[C@H](CC(C)C)NC(=O)OCc1ccccc1`: the IC50 is 7890 nM in series [1], 91 nM in series [2] and > 10000 nM in series [3].
`CC[C@H](C)[C@H](NC(=O)[C@H]([C@@H](C)CC)N(C)C(C)=O)C(=O)N[C@H](C(=O)N[C@@H](CC(C)C)C(=O)[C@@]1(C)CO1)[C@@H](C)O` [EPOXOMYCIN] displayed a 50% inhibitory concentration (IC50) in series [1] of 5 nM.
For the compound `Cc1c(O)cccc1C(=O)N[C@@H](CC(C)C)C(=O)N[C@@H](CC(C)C)C(=O)N[C@H](/C=C/C(=O)n1cccc1)CC(C)C`, the IC50 in series [1] was 3630 nM; in series [4], > 10000 nM; in series [5], 135 nM; in series [2], 65 nM; in series [3], > 10000 nM; in series [6] it was 5600 nM. For the same compound, the Activity result (in series [7]; with JIYOYE) was “Not Active” in each case.
